Screens: PubChem BioAssay, several laboratories
Shown are actives, neighbours in structure and some others; about 3.4% of the full set was active somewhere.
KCC2 mod = KCC2 (human) Cl- transport modulation; Q9H2X9; KCC2 cells, thallium flux FluoZin-2 fluorescence; B-score of Tl+ flux slope (higher = more flux/activation; lower = inhibition) at 10 µM; 190,000 compounds, 2.2% hits;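 active = thallium flux slope and its plate-corrected score both differing from the plate sample mean at a set confidence after two filtering rounds, in either direction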;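 note: slope of fluorescence scaled to starting intensity during 10 to 20 s after thallium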
ROMK mod = modulates human ROMK potassium channel activity; 130,000 compounds, 2% hits; Tet-inducible ROMK, thallium flux fluorescence; actives lie on both sides; B-score at 10 µM; P48048; AID 1918;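 active = signal ratio slope over the read window, or its plate-corrected B-score, at least 3 SD from the plate mean, either direction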;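 note: B-score of the F/F0 ratio slope over 7 to 12 s after thallium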
p97 ATPase inh = blocks human p97 ATPase activity | 220,000 compounds, 0.42% hits | recombinant p97 ATPase, Kinase-Glo ATP luminescence, 3 h | inhibition, % at 8 µM | P55072; in the data active = inhibition above about 15%;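 note: 0% = DMSO vehicle and 100% = wells lacking enzyme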
Target sequence (P55072 whole entry, looked up): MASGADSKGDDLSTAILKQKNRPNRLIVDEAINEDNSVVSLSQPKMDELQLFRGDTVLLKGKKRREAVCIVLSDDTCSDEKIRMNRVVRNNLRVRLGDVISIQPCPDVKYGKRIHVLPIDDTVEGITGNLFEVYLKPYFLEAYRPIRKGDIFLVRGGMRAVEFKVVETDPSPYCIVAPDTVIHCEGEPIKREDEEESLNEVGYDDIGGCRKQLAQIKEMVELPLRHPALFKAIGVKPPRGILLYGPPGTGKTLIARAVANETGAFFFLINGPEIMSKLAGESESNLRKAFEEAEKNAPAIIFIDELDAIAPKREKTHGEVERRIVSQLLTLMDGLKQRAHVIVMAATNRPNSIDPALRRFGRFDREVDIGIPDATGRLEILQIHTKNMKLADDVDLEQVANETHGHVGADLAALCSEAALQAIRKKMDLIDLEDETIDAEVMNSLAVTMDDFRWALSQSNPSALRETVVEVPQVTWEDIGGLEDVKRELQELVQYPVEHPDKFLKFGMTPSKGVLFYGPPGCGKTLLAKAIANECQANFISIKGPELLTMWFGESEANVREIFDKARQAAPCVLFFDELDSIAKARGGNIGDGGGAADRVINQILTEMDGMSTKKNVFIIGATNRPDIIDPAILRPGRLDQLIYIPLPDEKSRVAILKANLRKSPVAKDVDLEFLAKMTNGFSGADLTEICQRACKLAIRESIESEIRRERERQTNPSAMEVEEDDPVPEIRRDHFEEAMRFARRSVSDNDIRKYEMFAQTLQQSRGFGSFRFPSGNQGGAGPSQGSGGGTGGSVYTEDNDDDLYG
PKD1 kinase inh = blocks activity of human protein kinase D1 | Q15139 | PKD1 kinase fluorescence polarization assay | inhibition, % (concentration not given with the values) | 200,000 compounds, 0.056% hits | AID 797; in the data active = inhibition above about 50%
MDM2 E3 inh = Mdm2 E3 ligase (human) inhibition; cell-based MDM2 ubiquitination luciferase reporter, 2 h; 0 = plate control, 100 = twice control, blank-subtracted; 210,000 compounds, 0.11% hits; signal enhancement, % at 5 µM; Q00987;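 active = signal enhancement of 30% or more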;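 note: luminescence tracks abundance of the self-degrading MDM2-luciferase fusion protein; higher signal means inhibition of MDM2 E3 ligase activity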
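test system = mammalian cells stably expressing self-ubiquitinating, self-degrading MDM2 E3–luciferase fusion | quantity = 2000 cells/well | incubation = cell settling 4 h, compound treatment 2 h, both 37 °C | signal = luminescence with SteadyLite reagent, 15 min at room temperature | evaluation = % enhancement relative to plate controls after blank subtraction | benchmarks = plate controls and plate blanks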
DTT redox prof = compounds producing H2O2 with reducing agent – biochemical, NIH compound library profiling, artefact control for MLSCN library redox annotation, primary screen; AID 878; activation, % at 10 µM; DTT-dependent redox cycling H2O2, phenol red/HRP absorbance; 100% = 100 µM peroxide control, 0% = buffer; 200,000 compounds, 0.03% hits;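 active = activation of at least 50% relative to the plate's high and low controls in the primary single-dose screen; inactive = activation below 50%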;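 note: compound incubated with DTT at 0.8 mM final as the reducing agent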
KCC2 secondary = KCC2 (human) modulation, secondary assay. shares compounds with KCC2 mod. HEK293-KCC2, thallium flux, FluoZin2 fluorescence; hits give high values. normalised thallium flux (F/F0 slope) at 10 µM. 3,700 compounds, 15% hits;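 active = thallium flux slope above the same plate's solvent-only control mean plus 3 SD; inconclusive = the two replicate wells disagree; inactive = no significant difference from solvent-only control wells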
KCC2 bumet counter = bumetanide-insensitive thallium flux in KCC2 cells with ouabain, counter-screen; shares compounds with KCC2 mod; 3,700 compounds, 49% hits; AID 1714; HEK293-KCC2 + bumetanide/ouabain, thallium flux FluoZin2; hits give high values; normalized thallium flux at 10 µM;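 active = thallium entry rate above the same plate's blocked-transporter control wells by more than 3 SD; inconclusive = the two repeat wells disagree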;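 note: raw slope of fluorescence over initial fluorescence between 10 and 20 s after thallium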
KCC2 sec2 = confirmation of human KCC2 transport modulators | shares compounds with KCC2 mod | HEK293-KCC2, thallium flux FluoZin2 fluorescence; actives lie on both sides; F/F0 rise rate, 10–20 s post-thallium | normalized thallium flux at 10 µM | 3,700 compounds, 23% hits | AID 1715;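 active = thallium flux slope more than 3 SD above or below the plate's solvent-only control mean, mostly below; inconclusive = the two repeat wells disagreed; inactive = no significant shift from solvent-only controls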;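 note: raw slope with 0.1% DMSO as baseline and bumetanide as block control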
HEK293 Tl flux = acts in parental HEK cells, KCC2 counter-screen; shares compounds with KCC2 mod; HEK293 parental cells, thallium flux FluoZin2, ouabain; baseline-ratio fluorescence slope, 10–20 s after thallium; thallium flux rate (normalised fluorescence) at 10 µM; 3,700 compounds, 46% hits;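 active = thallium flux rate significantly above the same plate's solvent-only control wells, beyond their mean plus 3 SD; inconclusive = the two replicate wells gave conflicting results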
KCC2 retest ouab = modulates human KCC2 on retest with ouabain; shares compounds with KCC2 mod; HEK293-KCC2, thallium flux FluoZin2 fluorescence; bidirectional: low = inhibitor, high = activator; raw Tl+ flux slope (below DMSO = inhibition, above = activation) at 10 µM; 3,700 compounds, 48% hits; AID 1717;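 active = thallium flux slope beyond 3 SD from same-plate DMSO control mean in most replicates, usually higher, sometimes lower; inconclusive = repeat tests gave conflicting results; inactive = no significant difference from controls in most replicates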;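 note: slope of initial-normalized fluorescence between seconds 10 and 20 after thallium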
HEK293 Tl flux2 = acts in parental HEK cells, second KCC2 counter-screen | HEK293 parental, thallium flux FluoZin-2 fluorescence slope | shares compounds with KCC2 mod | 3,700 compounds, 33% hits | thallium flux slope at 10 µM | AID 1718;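 active = thallium flux slope above the same plate's solvent-control mean plus 3 SD in both duplicate wells; inconclusive = duplicate wells that disagreed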;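 note: run without ouabain in cells lacking the KCC2 cotransporter; slope of fluorescence scaled to its starting value between 10 and 20 s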
Active calls of the source: *; ? = inconclusive; nt = no result shown.

SMILES	KCC2 mod	ROMK mod	p97 ATPase inh	PKD1 kinase inh	MDM2 E3 inh	DTT redox prof	KCC2 secondary	KCC2 bumet counter	KCC2 sec2	HEK293 Tl flux	KCC2 retest ouab	HEK293 Tl flux2
O=C(/C=C/c1ccccc1)NCCSCc1ccccc1Cl	-3.8*	nt	1	-3	-9	-2	0.0066	0.0048	0.034	0.0074	0.017*	0.011
COc1ccc(OCC(=O)NC(=S)N2CCCc3ccccc32)cc1	24*	0.17	9	-3	0	-1	0.021*	0.037*	0.034	0.021*	0.029*	0.021*
CC(C)Nc1nc(NC(C)(C)C)nc(Oc2ccc(=O)n(C)n2)n1	-0.061	-0.34	-3	0	-7	0	nt	nt	nt	nt	nt	nt
O=C(CN1C(=O)c2ccccc2C1=O)N1CCCCC1	1.6	nt	0	-8	-4	0	nt	nt	nt	nt	nt	nt
Fc1ccc(OCc2nc(-c3ccc(Br)o3)no2)c(F)c1	nt	nt	1	7	-11	-1	0.0066	0.0057	0.027	0.0062	0.015*	0.0088
O=S(=O)(NCc1csc(-c2cccs2)n1)c1ccc(Cl)cc1	-5.1*	nt	-6	nt	-7	nt	?	?	0.019*	0.005*	0.01*	?
Cc1cn2c(N)c(/C=C3\C=Nc4ccccc43)c(=O)nc2s1	-0.59	nt	12	nt	2	nt	nt	nt	nt	nt	nt	nt
N#Cc1cc2c(nc1SCC(O)CS(=O)(=O)Cc1ccccc1)CCCC2 (centres undefined)	-2.9*	-1.1	-11	-2	6	-1	?	0.0053	0.032	0.0072	?	0.01
Cc1sc2nc(-c3ccccn3)[nH]c(=O)c2c1-c1ccccc1	3	-0.87	-2	-5	-5	-2	nt	nt	nt	nt	nt	nt
Cc1ccc(Cn2c(SCC(N)=O)nc3c2c(=O)n(C)c(=O)n3C)cc1	4.8*	0.29	-2	-2	-15	1	0.0064	?	0.034	0.0075	0.019	0.011
CCOCCCn1cnc2c(c1=O)c1nc3ccccc3nc1n2-c1ccccc1	nt	nt	1	1	-15	2	nt	nt	nt	nt	nt	nt
O=C(CCN1C(=O)c2ccccc2S1(=O)=O)Nc1nc2c(s1)CCCC2	-3.8*	nt	0	2	-2	2	0.0077	0.0059	0.03	0.0071	0.015*	0.011
Fc1ccccc1/C=N/n1cc(-c2ccccc2)[nH]c1=S	75*	nt	5	nt	nt	nt	0.026*	0.12*	0.035	0.053*	0.067*	0.017*
Cc1ccc(OCC(=O)N(c2ccccn2)C2CCCCC2)c(C)c1	-0.51	-0.94	-6	-1	-8	0	nt	nt	nt	nt	nt	nt
Cc1ccc2cccc(NC(=S)NC(=O)c3c(Br)cnn3C)c2n1	5.7*	nt	4	6	nt	-3	0.0067	0.015*	0.027	0.014*	0.029*	0.012*
Cc1ccc(NC(=S)NNc2ncc(C(F)(F)F)cc2Cl)cc1	17*	nt	-5	6	-19	0	?	0.078*	0.031	0.013*	0.042*	0.012*
COc1ccc(C(=O)NCc2nnc(SCC(=O)N3CCc4ccccc43)n2Cc2ccccc2)cc1	0.057	nt	0	-1	-4	0	nt	nt	nt	nt	nt	nt
Cc1cc2nc(-c3ccccc3)cc(=O)n2[nH]1	1	nt	6	nt	-3	nt	nt	nt	nt	nt	nt	nt
COc1ccc(Cl)cc1NC(=O)COC(C)=O	0.4	-0.019	5	-7	-8	-1	nt	nt	nt	nt	nt	nt
O=C(CN1CCN(c2ccccc2F)CC1)c1c[nH]c2ccccc12	-4.3*	nt	10	-4	0	-4	0.0092	0.0061	0.032	0.0078	0.023	0.011*
CC(C1CC2CCC1C2)n1c(-c2ccco2)n[nH]c1=S (centres undefined)	21*	0.83	-1	-2	-44	-2	0.017*	0.07*	?	0.028*	0.056*	0.016*
CCn1c(-c2sc(-c3ccccc3)nc2C)n[nH]c1=S	3.9*	0.38	-6	-1	-9	0	0.0062	0.013*	0.035	0.014*	?	0.017*
O=C(CNC(=O)c1cccs1)NCCN1CCN(Cc2ccccc2)CC1	nt	-0.11	8	-1	-12	0	nt	nt	nt	nt	nt	nt
O=C(NCc1cccs1)C1CCN(c2nc3ccccc3o2)CC1	nt	-0.82	-1	4	-5	0	0.0076	0.0063	0.033	0.0043	0.016*	0.011
COc1ccc(C(=O)On2c(-c3ccc(Br)cc3)nc3ccccc3c2=O)cc1	5.8*	0.49	4	17	-18	0	0.0062	?	0.039*	0.012*	?	0.022*
